Experimental data published in ChEMBL document CHEMBL1128479, “Synthesis and structure-activity relationships of stilbene retinoid analogs substituted with heteroaromatic carboxylic acids” (J Med Chem, 1995).
pEC50, pIC50: −log10 of the molar value.

Columns and labels:
HL-60 = experiment: Transglutaminase activity in HL-60 cdm-1 cells; format: functional, cell-based; conditions: Homo sapiens
How it was run: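 Log-phase cells in RPMI 1640 with insulin/transferrin/selenide were pretreated with 1.25% DMSO for 18 h, then resuspended with retinoid or 0.1% ethanol control for 24 h. Lysate Tgase was measured as Ca2+-dependent [3H]putrescine conjugation to N,N-dimethylcasein.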

Mus musculus [1] = species on record: Mus musculus; experiment: Inhibition of tumor-promoter-induced ornithine decarboxylase in TPA-treated female hairless mice; format: functional
How it was run: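 Retinoids were applied dorsally in 100 μL acetone 1 h before TPA (40 nmol/mouse in acetone). Mice were killed 4 h later, epidermis scraped after 55 °C for 30 s, and homogenate supernatant assayed for ODC by 14CO2 release (benzethonium hydroxide trap). Activity was normalized to protein.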

Mus musculus [2] = species on record: Mus musculus; experiment: In vitro inhibition of chondrogenesis in mouse embryo limb bud cells; format: functional, cell-based
How it was run: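 Micromass cultures of day 11 mouse embryo forelimb bud cells (trypsin-EDTA dissociated, 200 000 cells/spot) in Eagle's MEM + 10% FBS. Retinoids 0.01 ng/mL–10 μg/mL (0.03 nM–30 μM) were added 24 h after plating, with ethanol vehicle (<1%). Cultures ended at 96 h, formalin/cetylpyridinium fixed, and cartilage nodules counted by image scan. Four replicates per concentration; IC50 from logarithmic curve fit.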

[3] = biological target: T1, Retinoic acid receptor RXR-alpha (Homo sapiens, UniProt P19793); experiment: Transcriptional activation of Retinoid X receptor RXR alpha
T1 sequence (P19793 whole entry): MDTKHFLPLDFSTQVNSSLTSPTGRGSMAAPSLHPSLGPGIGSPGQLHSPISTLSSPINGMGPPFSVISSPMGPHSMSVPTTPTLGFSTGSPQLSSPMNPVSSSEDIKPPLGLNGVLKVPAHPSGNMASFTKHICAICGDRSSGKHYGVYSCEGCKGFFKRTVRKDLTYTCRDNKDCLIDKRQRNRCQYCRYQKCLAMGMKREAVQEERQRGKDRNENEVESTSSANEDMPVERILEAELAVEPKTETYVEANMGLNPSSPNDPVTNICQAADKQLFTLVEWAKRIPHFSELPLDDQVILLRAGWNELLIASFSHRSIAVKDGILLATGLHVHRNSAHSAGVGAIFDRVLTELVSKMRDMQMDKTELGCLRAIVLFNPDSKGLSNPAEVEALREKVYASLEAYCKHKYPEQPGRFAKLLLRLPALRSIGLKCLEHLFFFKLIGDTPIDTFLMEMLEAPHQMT

[4] = biological target: T2, Retinoic acid receptor beta (Homo sapiens, UniProt P10826); experiment: Transcriptional activation of Retinoic acid receptor RAR beta
T2 sequence (P10826 whole entry): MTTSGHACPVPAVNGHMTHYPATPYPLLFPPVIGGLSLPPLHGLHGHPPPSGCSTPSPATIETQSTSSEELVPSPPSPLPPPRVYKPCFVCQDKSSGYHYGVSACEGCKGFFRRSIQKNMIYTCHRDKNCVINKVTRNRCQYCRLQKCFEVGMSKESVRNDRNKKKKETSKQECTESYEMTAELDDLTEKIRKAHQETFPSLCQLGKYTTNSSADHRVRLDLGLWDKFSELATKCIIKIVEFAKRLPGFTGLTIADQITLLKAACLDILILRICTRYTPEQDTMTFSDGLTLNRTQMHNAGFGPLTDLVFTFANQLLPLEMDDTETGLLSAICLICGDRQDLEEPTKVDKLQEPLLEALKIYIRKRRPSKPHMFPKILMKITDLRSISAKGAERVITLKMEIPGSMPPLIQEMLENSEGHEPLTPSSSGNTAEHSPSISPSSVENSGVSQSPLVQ

[5] = biological target: T3, Retinoic acid receptor alpha (Homo sapiens, UniProt P10276); experiment: Transcriptional activation of Retinoic acid receptor RAR alpha
T3 sequence (P10276 whole entry): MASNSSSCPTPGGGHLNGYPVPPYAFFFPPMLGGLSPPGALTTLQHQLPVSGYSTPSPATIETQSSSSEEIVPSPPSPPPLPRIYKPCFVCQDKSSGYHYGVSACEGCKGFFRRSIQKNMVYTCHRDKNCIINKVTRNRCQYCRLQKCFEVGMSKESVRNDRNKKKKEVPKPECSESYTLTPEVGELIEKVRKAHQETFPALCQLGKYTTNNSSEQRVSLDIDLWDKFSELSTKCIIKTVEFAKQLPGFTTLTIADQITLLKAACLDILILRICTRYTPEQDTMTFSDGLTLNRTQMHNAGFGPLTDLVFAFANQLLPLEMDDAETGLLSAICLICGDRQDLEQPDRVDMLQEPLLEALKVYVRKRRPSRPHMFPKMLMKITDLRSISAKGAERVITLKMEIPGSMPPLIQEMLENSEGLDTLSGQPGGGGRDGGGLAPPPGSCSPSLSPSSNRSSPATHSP

[6] = biological target: T4, Retinoic acid receptor gamma (Homo sapiens, UniProt P13631); experiment: Transcriptional activation of Retinoic acid receptor RAR gamma
T4 sequence (P13631 whole entry): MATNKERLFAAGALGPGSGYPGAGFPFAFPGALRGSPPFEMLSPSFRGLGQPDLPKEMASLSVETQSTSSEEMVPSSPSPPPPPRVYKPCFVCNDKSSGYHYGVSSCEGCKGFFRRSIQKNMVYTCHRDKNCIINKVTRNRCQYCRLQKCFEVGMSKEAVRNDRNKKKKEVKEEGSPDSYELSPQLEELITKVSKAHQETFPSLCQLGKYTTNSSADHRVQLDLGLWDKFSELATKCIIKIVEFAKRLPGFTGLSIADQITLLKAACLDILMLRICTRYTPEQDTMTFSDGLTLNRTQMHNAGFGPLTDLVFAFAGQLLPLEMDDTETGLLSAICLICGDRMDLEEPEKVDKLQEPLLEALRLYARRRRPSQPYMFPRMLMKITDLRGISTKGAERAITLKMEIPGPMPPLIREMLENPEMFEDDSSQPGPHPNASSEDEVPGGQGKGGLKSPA

Row | pEC50 (HL-60) | pEC50 [3] | pEC50 [4] | pEC50 [5] | pEC50 [6] | SMILES | IC80 (Mus musculus [1]) | pIC50 (Mus musculus [2])
1 | 7.70 | 6.70 | < 5.00 | < 5.00 | < 5.00 | C/C(=C\c1cc(C(=O)O)cs1)c1cc2c(cc1C)C(C)(C)CCC2(C)C | > 300 nmol | 7.20
2 | 8.70 |  |  |  |  | CC1=C(/C=C/C(C)=C\C=C\C(C)=C\C(=O)O)C(C)(C)CCC1 [ALITRETINOIN] | 3.6 nmol | 7.24
3 | 8.30 |  |  |  |  | CC1=C(/C=C/C(C)=C/C=C/C(C)=C/C(=O)O)C(C)(C)CCC1 [TRETINOIN] | 1.4 nmol | 7.51

Second part, the compound before the results:

Row | SMILES | pEC50 (HL-60) | pEC50 [3] | pEC50 [4] | pEC50 [5] | pEC50 [6] | IC80 (Mus musculus [1]) | pIC50 (Mus musculus [2])
4 | C/C(=C\c1ccc(C(=O)O)cc1)c1ccc2c(c1)C(C)(C)CCC2(C)C | < 6.00 | < 5.00 |  |  |  | 0.08 nmol | 10.22
5 | C/C(=C\c1csc(C(=O)O)c1)c1cc2c(cc1C)C(C)(C)CCC2(C)C |  | 6.95 | 5.97 | < 5.00 | < 5.00 |  | 
6 | C/C(=C\c1ccc(C(=O)O)cc1)c1cc2c(cc1C)C(C)(C)CCC2(C)C | 8.00 |  |  |  |  | 1.2 nmol | 8.10
7 | C/C(=C\c1ccc(C(=O)O)s1)c1cc2c(cc1C)C(C)(C)CCC2(C)C | 8.30 | 7.96 | 7.64 | < 5.00 | 7.43 | 5.4 nmol | 7.82
8 | C/C(=C\c1ccc(C(=O)O)cn1)c1cc2c(cc1C)C(C)(C)CCC2(C)C |  | 6.98 | 7.68 | 5.57 | 6.43 |  | 
9 | C/C(=C\c1cccc(C(=O)O)c1)c1cc2c(cc1C)C(C)(C)CCC2(C)C |  | < 5.00 | < 5.00 | < 5.00 | < 5.00 |  | 
10 | C/C(=C\c1ccc(C(=O)O)o1)c1cc2c(cc1C)C(C)(C)CCC2(C)C |  | 6.23 | < 5.00 | < 5.00 | < 5.00 |  | 
